The results in this text go back to ChEMBL document CHEMBL1146475, “Spasmolytic effects, mode of action, and structure-activity relationships of stilbenoids from Nidema boothii” (J Nat Prod, 2004).

In test [1] the test system is Ileum. Description: Spasmolytic activity in guinea pig ileum assessed as inhibition of spontaneous contraction. The test is classed as functional, tissue-based. As to conditions: Cavia porcellus. In outline: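 Ileum from male guinea-pigs (600-800 g) in Krebs-Henseleit, pH 7.4, isometric tension recorded. After 30 min stabilization and 10 min control period, DMSO-dissolved compound added, one concentration per segment, and recorded 10 min. Inhibition from area under curve of frequency and amplitude. Mean ±SEM of six experiments; IC50 by nonlinear curve fitting.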

Test [2] concerns Ileum. Description: Spasmolytic activity in guinea pig ileum assessed as inhibition of spontaneous contraction relative to papaverine. The test is classed as functional, Cavia porcellus.
Test [3] deals with Calmodulin (Bos taurus) (UniProt P62157). Put plainly: Binding affinity to bovine brain calmodulin by electrophoretic mobility assay in presence of calcium chloride. In outline:
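CaM pretreated 1.5 h at 30 °C with CaCl2, then test compound (0.33 µg in DMSO) applied; interaction judged from CaM band mobility on 15% polyacrylamide gel electrophoresis.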

A short description of test [4]: Inhibition of bovine brain CaM-dependent PDE assessed as inorganic phosphate release in presence of bovine brain calmodulin. Also on record: species or system Bos taurus. An outline of the steps:
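Bovine-brain CaM (0.2 µg) preincubated 3 min with 0.015 units CaM-deficient bovine-brain PDE in buffer with 0.3 units 5′-nucleotidase, 45 mM Tris-HCl, 5.6 mM Mg acetate, 45 mM imidazole, 2.5 mM CaCl2, pH 7.0; reaction started with 100 µL 10.8 mM cAMP, run 30 min. Phosphate measured by Sumner method at 660 nm. IC50 from concentration-inhibition curves, mean ±SEM of at least three experiments.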

In test [5] the test system is Ileum. Description: Spasmolytic activity in guinea pig ileum assessed as inhibition of spontaneous contraction in presence of ODQ. Format: functional, tissue-based. As to conditions: Cavia porcellus. In outline:
(§1)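 Guinea-pig ileum spontaneous-contraction assay (male, 600-800 g, Krebs-Henseleit pH 7.4, isometric tension, 10 min responses, AUC-based inhibition) run in the presence of L-NAME (500 µM) or ODQ (100 µM). Concentration-response curves as mean ±SEM of six data.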

Test [6] relates to Ileum. Put plainly: Spasmolytic activity in guinea pig ileum assessed as inhibition of spontaneous contraction in presence of L-NAME. The note with it: Cavia porcellus. Format: functional, tissue-based. In outline: as §1

Structures are written as SMILES. The source made the active and inactive calls. The calls are words filed in the database; no cut-off is given here.

What is called Emax is the maximal effect, on the per cent scale that the assay sets. The term IC50 denotes the concentration needed to halve the response being measured.

As to `COc1cc(CCc2ccc(O)c(OC)c2)cc(OC)c1`, in test [1], the Emax was 76.4% and the IC50 came out at 1390 nM. Further, the “Ratio IC50” value in test [2] is listed as 3.05. Besides, the result in test [3] was Active.
With `COC1=CC(=O)C2=C(CCc3cc(O)ccc32)C1=O` [EPHEMERANTHOQUINONE], in test [4], the half-maximal inhibitory concentration (IC50) was determined as 10900 nM. Also, the outcome in test [3] was Active.
In the case of `COc1cc(O)cc(CCc2cccc(O)c2)c1` [BATATASIN III], the Emax in test [1] was 67.5%. Moreover, the IC50 in test [1] came out at 240 nM; in test [4], 13300 nM. The “Ratio IC50” value in test [2] was 17.62. Moreover, the result in test [5] and in test [6] was inactive. The outcome in test [3] was Active.
With `Oc1ccc(CCc2cc(O)cc(O)c2)cc1` [DIHYDRORESVERATROL], in test [1], the Emax was 64.1% and the IC50 was 1750 nM. Moreover, the “Ratio IC50” value in test [2] is listed as 2.42. Also, in test [3], the result was Active.
For `COC1=CC(=O)CC12CCc1cccc(O)c1C2=O` (stereo not given) [NIDEMONE], the IC50 in test [4] was found to be 3200 nM. Further, the result in test [3] was Active.
As to `Oc1cc(O)cc(CCc2ccccc2)c1` [DIHYDROPINOSYLVIN], in test [1], the Emax came to 83.3% and the IC50 was 1490 nM. Also, the “Ratio IC50” value in test [2] is given as 2.84. Further, in test [4], the IC50 was 36600 nM. The outcome in test [3] was Active.
In the case of `COc1cc(O)c2c(c1)CCc1cc(O)ccc1-2` [LUSIANTHRIDIN], in test [1], the half-maximal inhibitory concentration (IC50) was determined as 410 nM.
For `CN(C)CCCN1c2ccccc2Sc2ccc(Cl)cc21` [CHLORPROMAZINE], in test [1], the Emax turned out to be 81.8% and the IC50 turned out to be 180 nM. The “Ratio IC50” value in test [2] amounted to 23.5. Also, in test [4], the IC50 is 10300 nM.
Turning to `Oc1cc(O)cc(CCc2ccc(O)c(O)c2)c1`, in test [1], the Emax stood at 53.6% and the IC50 stood at 850 nM. Further, in test [2], the “Ratio IC50” value is reported as 4.94. Besides, the outcome in test [3] was Active.
As for `COc1ccc(Cc2nccc3cc(OC)c(OC)cc23)cc1OC` [PAPAVERINE], in test [1], the Emax was determined as 91.8% and the IC50 was found to be 4230 nM.
In the case of `COc1cc(O)cc(CCc2ccc(O)cc2)c1`, in test [1], the Emax was 85% and the half-inhibitory concentration (IC50) came out at 140 nM. The “Ratio IC50” value in test [2] stood at 30.85. For the same compound, the IC50 in test [4] came to 10100 nM. Further, the result in test [3] was Active.
On to `COc1cc(O)cc(CCc2ccc(O)c(OC)c2)c1` [GIGANTOL], for which the Emax in test [1] turned out to be 81.3%. The IC50 in test [1] amounted to 260 nM; in test [4], 7000 nM. In test [2], the “Ratio IC50” value came out at 16.26. Further, the outcome in test [5] and in test [6] was inactive. Moreover, the outcome in test [3] was Active.
For `COc1cc(CCc2cc(OC)c(O)c(OC)c2)ccc1O` [MOSCATILIN], in test [1], the Emax was 73.6% and the IC50 came to 560 nM. Moreover, the “Ratio IC50” value in test [2] turned out to be 7.65.
As to `COc1cccc(CCc2cc(O)cc(OC)c2)c1`, in test [1], the Emax turned out to be 58.6% and the IC50 is 1280 nM. Further, the “Ratio IC50” value in test [2] came to 3.3. Also, the outcome in test [3] was Active.
As for `COc1cccc(CCc2cc(OC)cc(OC)c2)c1`, in test [1], the Emax was 75.6% and the concentration for half-maximal inhibition (IC50) turned out to be 960 nM. Also, the “Ratio IC50” value in test [2] was determined as 4.41. Moreover, the outcome in test [3] was Active.
Regarding `COc1cc2ccc3c(OC)c(O)ccc3c2c(OC)c1O`, the IC50 in test [1] worked out at 450 nM.
In the case of `COc1ccc(CCc2ccccc2)cc1O`, the Emax in test [1] was found to be 82.2%. Moreover, the IC50 in test [1] was 1290 nM; in test [4], 21200 nM. Also, the “Ratio IC50” value in test [2] is reported as 3.28. Besides, the result in test [3] was Active.
Turning to `COc1cc(O)cc(CCc2ccc(OC)c(OC)c2)c1`, in test [1], the Emax amounted to 66% and the IC50 was 580 nM. In addition, the “Ratio IC50” value in test [2] is listed as 7.32. Besides, the result in test [3] was Active.
Taken in the same sequence, the figures for `COc1ccc(CCc2cc(O)cc(O)c2)cc1O` were 51.8%, 700 nM, 5.99 and “Active”.
For the compound `COc1cc(CCc2ccc(OC)c(OC)c2)cc(OC)c1`, in test [1], the Emax is 84.9% and the IC50 was found to be 620 nM. Also, in test [2], the “Ratio IC50” value is on record as 6.82. In test [3], the result was Active.
Regarding `COc1cc(O)cc(CCc2ccc(OC)c(O)c2)c1`, in test [1], the Emax is 66.5% and the IC50 turned out to be 140 nM. Also, the “Ratio IC50” value in test [2] was determined as 31.33. Besides, in test [4], the 50% inhibitory concentration (IC50) came out at 9000 nM. In addition, the outcome in test [3] was Active.
`Oc1cccc(CCc2cc(O)cc(O)c2)c1`: in test [1], the Emax was 78.5% and the IC50 worked out at 2360 nM. Further, in test [2], the “Ratio IC50” value was determined as 1.78. Also, the outcome in test [3] was Active.
